Results of several laboratories.
Target: Myosin light chain kinase family member 4 (MYLK4, Homo sapiens, UniProt Q86YV6)
One construct used (Q86YV6 1-388): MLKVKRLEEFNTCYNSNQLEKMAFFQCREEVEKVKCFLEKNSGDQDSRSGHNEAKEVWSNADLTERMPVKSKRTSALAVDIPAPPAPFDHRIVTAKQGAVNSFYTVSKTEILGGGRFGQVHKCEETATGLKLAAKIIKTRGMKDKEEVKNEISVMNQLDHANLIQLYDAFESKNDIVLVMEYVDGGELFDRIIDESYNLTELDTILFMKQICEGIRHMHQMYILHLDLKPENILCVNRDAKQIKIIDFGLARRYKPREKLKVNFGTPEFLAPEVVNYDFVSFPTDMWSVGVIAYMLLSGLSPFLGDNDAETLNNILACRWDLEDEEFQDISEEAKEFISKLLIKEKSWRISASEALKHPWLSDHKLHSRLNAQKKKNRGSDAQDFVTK

`O=C(NCCCN1CCOCC1)c1ccc(Nc2ncc(Cl)c(-c3ccc(Cl)s3)n2)cc1` gave a remaining binding of 0.05% (binding; competition with immobilised ligand; 1 µM).
For `Cc1cnn2ncc(-c3ccnc(N(C)C)n3)c2c1`, the remaining binding was 80% (binding; 1 µM).
The remaining binding of `COc1ccc2c(c1)O[C@@H](c1ccc(OC)c(OC)c1)C[C@H]2NC(=O)C1(c2ccc3c(c2)OC(F)(F)O3)CC1` is reported as 97% (cell-free assay; competition with immobilised ligand; 1 µM).
`CN(CCCC(F)(F)F)c1nccc(-c2cnn3ncccc23)n1` has a remaining binding of 100% (binding; 1 µM).
`FC(F)(F)Oc1cccc(-c2cnc3ccc(-c4ccncc4)nn23)c1` has a remaining binding of 0.35% (cell-free assay; competition with immobilised ligand; 5 µM).
The remaining binding of `O=C(Nc1c[nH]nc1C(=O)NC1CCNCC1)c1cc(F)cc(F)c1` is reported as 100% (binding; competition with immobilised ligand; 1 µM).
`CCS(=O)(=O)c1cc2cc(C[C@@](O)(CC(C)(C)c3ccc(F)cc3C(N)=O)C(F)(F)F)[nH]c2cn1` has a remaining binding of 100% (cell-free assay; competition with immobilised ligand; 1 µM).
With `c1cncc(-c2cccc(Nc3nccc(NC4CCCCC4)n3)c2)c1` the remaining binding was 51% (binding; competition with immobilised ligand; 10 µM).
With `CNC(=O)Nc1ccc2c(c1)CC[C@@]21OC(=O)N(CC(=O)N(Cc2ccc(F)cc2)[C@@H](C)C(F)(F)F)C1=O` the remaining binding was 70% (cell-free assay; competition with immobilised ligand; 1 µM).
`C[C@@H](c1ccc(-n2cnc3c(N)ncnc32)cc1)N1CCc2nn(C)c(Cc3ccccc3)c2C1=O` has a remaining binding of 100% (binding; competition with immobilised ligand; 0.1 µM).
`COc1cnc(Nc2cccc(S(N)(=O)=O)c2)nc1N1CCN(c2ccccc2)C(=O)C1` gave a remaining binding of 100% (binding; competition with immobilised ligand; 1 µM).
With `N[C@@H]1CCN(c2nccc(-c3cnn4ncccc34)n2)C1` the remaining binding was 100% (binding; 1 µM).
The remaining binding of `CS(=O)(=O)N1CCCC(NC(=O)[C@H](CCC2CCCCC2)NC(=O)c2ccc(CNc3ncnc4c3nnn4-c3ccccc3)cc2)C1` (stereo partly shown) is reported as 100% (cell-free assay; competition with immobilised ligand; 0.1 µM).
The remaining binding of `CN(C)c1nccc(-c2cnn3ncccc23)n1` is reported as 88% (binding; 1 µM).
With `O=C(c1ccc(Nc2nccc(-c3cc4ccccc4s3)n2)cc1)N1CCC(N2CCCC2)CC1` the remaining binding was 0.1% (binding; competition with immobilised ligand; 1 µM).
With `C[C@H](c1cccc(C#N)c1)n1cc(Cl)cc(C(N)=O)c1=N` the remaining binding was 100% (cell-free assay; competition with immobilised ligand; 1 µM).
`CC1CCCN1c1nccc(-c2cnn3ncccc23)n1` (stereo not shown) gave a remaining binding of 100% (binding; 1 µM).
With `CC(=O)c1c(NS(C)(=O)=O)c2cc(-c3ccc(Cl)cc3)c(-c3ccc(Cl)cc3Cl)nc2n(C)c1=O` the remaining binding was 100% (cell-free assay; competition with immobilised ligand; 1 µM).
`O=C(c1ccc(Nc2ncc(Cl)c(-c3ccc(Cl)s3)n2)cc1)N1CCC(N2CCCC2)CC1` has a remaining binding of 0% (binding; competition with immobilised ligand; 1 µM).
